ChEMBL document CHEMBL1149202, “N-Aryl-gamma-lactams as integrin alphavbeta3 antagonists” (Bioorg Med Chem Lett, 2004)

How the values were obtained:
Integrin alpha-V/beta-3 = Integrin alpha-V/beta-3 (Homo sapiens, UniProt P05106+P06756); test: Binding affinity towards vitronectin receptor (AlphaV-beta3 integrin).; assay type: protein-complex assay
Method in brief: (§1)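 Purified integrin (αvβ3; αIIbβ3) was bead-coupled overnight at 4 °C. Competitive electrochemiluminescent binding used Ru-labelled vitronectin for αvβ3 and Ru-labelled fibrinogen for αIIbβ3, in pH 7.5 Tris buffer with Ca2+, Mg2+, Mn2+, 1% BSA and 0.05% Tween-20, for 2 h at 25 °C. DMSO serial dilutions were used. Nonspecific binding was taken with excess unlabelled ligand or 5 mM EDTA. Ki came from a four-parameter fit, SD of ≥2 determinations.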

[1] = target: Integrin alpha-IIb/beta-3 (Homo sapiens, UniProt P05106+P08514); test: Affinity for alphaIIb-beta3 integrin; assay type: protein-complex assay; method in brief: as §1
Integrin alpha-IIb/beta-3, sequence (P05106 27-788 limits assumed): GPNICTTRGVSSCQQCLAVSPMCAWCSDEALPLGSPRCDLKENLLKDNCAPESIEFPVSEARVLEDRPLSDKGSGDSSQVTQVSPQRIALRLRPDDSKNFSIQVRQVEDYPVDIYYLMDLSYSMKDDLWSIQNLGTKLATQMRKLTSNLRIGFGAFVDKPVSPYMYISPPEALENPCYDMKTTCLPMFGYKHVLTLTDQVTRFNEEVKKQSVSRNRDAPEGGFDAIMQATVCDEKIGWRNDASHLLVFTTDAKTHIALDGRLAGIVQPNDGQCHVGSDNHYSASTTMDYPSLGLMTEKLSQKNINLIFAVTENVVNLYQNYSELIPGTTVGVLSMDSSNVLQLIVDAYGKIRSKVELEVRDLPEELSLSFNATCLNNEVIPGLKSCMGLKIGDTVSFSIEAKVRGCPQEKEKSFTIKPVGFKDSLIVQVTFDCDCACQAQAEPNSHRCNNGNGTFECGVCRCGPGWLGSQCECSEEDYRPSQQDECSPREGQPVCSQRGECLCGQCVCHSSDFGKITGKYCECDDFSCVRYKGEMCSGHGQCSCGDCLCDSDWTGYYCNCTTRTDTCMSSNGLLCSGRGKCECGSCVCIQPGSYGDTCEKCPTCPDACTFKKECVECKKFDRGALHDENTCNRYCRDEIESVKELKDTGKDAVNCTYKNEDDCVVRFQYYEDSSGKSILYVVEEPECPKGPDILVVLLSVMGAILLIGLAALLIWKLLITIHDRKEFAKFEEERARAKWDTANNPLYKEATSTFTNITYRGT
Integrin alpha-IIb/beta-3, sequence (P08514 32-887 limits assumed): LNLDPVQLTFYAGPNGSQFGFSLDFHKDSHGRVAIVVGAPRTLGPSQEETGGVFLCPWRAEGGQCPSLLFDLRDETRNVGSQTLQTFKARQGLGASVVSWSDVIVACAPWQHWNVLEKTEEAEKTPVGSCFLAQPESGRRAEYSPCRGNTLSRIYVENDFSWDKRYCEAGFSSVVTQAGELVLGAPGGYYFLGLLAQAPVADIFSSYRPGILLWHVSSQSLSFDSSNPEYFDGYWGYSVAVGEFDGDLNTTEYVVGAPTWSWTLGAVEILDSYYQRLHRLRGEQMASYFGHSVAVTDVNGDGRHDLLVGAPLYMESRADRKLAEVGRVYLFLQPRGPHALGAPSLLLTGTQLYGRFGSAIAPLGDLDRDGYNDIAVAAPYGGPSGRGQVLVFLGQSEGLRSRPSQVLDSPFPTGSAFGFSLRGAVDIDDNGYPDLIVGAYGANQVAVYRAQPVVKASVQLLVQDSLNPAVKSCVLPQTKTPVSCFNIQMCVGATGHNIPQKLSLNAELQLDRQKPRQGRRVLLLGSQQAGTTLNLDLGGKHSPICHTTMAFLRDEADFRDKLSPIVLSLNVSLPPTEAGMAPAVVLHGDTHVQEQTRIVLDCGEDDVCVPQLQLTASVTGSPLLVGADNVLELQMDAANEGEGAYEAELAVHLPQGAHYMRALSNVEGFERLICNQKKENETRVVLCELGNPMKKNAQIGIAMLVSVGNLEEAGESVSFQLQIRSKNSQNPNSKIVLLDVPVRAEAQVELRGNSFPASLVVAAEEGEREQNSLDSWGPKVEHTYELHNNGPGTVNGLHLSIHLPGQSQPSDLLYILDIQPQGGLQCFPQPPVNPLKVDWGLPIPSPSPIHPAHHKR
Integrin alpha-IIb/beta-3, sequence (P08514 891-1039 limits assumed): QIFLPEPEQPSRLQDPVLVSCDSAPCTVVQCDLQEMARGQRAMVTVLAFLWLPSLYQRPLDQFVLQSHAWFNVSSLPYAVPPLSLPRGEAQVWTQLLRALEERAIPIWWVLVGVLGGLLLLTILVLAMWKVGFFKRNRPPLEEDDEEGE

Integrin alpha-V/beta-3, sequence (P05106 27-788 limits assumed): as the sequence (P05106 27-788 limits assumed) above
Integrin alpha-V/beta-3, sequence (P06756 31-889 limits assumed): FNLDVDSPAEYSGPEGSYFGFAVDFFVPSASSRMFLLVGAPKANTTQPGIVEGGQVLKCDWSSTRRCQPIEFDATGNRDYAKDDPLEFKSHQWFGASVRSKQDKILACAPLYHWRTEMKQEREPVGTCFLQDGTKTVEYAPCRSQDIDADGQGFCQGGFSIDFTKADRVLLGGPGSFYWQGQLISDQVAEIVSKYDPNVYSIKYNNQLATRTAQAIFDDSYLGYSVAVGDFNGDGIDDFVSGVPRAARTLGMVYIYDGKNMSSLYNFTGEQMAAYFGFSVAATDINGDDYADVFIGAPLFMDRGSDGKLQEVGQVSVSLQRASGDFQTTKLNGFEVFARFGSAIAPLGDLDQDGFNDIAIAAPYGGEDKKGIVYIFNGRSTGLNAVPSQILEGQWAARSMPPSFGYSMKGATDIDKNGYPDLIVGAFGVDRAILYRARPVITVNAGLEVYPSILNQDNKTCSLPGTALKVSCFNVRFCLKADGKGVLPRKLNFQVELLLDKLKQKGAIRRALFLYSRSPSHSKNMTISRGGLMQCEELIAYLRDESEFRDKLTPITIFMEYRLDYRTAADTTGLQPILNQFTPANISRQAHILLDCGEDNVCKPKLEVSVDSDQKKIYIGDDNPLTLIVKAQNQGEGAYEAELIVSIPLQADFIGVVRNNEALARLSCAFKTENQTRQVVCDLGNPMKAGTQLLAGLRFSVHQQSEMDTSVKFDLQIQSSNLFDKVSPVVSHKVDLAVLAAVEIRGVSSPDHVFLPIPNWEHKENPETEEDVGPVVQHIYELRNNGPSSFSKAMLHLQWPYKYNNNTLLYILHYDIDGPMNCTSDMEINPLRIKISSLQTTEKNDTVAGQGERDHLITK
Integrin alpha-V/beta-3, sequence (P06756 891-1048 limits assumed): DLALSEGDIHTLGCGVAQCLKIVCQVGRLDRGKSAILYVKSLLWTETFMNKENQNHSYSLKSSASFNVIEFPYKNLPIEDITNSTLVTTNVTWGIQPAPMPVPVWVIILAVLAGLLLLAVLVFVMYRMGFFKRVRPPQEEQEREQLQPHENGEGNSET

## O=C(O)CC(NC(=O)C1CC(=O)N(c2cccc(NC3=NCCN3)c2)C1)c1cccnc1 (stereo not drawn)
Integrin alpha-V/beta-3
  Ki: 5.1 nM

## NC(N)=Nc1ccc(Cl)c(N2CC(C(=O)NC(CC(=O)O)c3cccnc3)CC2=O)c1 (stereo not drawn)
Integrin alpha-V/beta-3
  Ki: 52.7 nM

## NC(N)=Nc1ccc(F)c(N2CC(C(=O)NC(CC(=O)O)c3cccnc3)CC2=O)c1 (stereo not drawn)
Integrin alpha-V/beta-3
  Ki: 2.9 nM

## O=C(O)C[C@H](NC(=O)[C@H]1CC(=O)N(c2cccc(NC(=O)NCc3ccccc3)c2)C1)c1cccc(F)c1
Integrin alpha-V/beta-3
  Ki: > 1000 nM
[1]
  Ki: > 25000 nM

## O=C(O)C[C@@H](NC(=O)[C@@H]1CC(=O)N(c2cccc(NC3=NCCCN3)c2)C1)c1ccc2c(c1)OCO2
Integrin alpha-V/beta-3
  Ki: 7.3 nM
[1]
  Ki: > 25000 nM

## O=C(O)CC(NC(=O)C1CC(=O)N(c2cccc(NC3=NCCCN3)c2)C1)c1cccnc1 (stereo not drawn)
Integrin alpha-V/beta-3
  Ki: 1.4 nM

## O=C(O)C[C@@H](NC(=O)[C@@H]1CC(=O)N(c2cccc(NC(=O)NCc3ccccc3)c2)C1)c1cccc(F)c1
Integrin alpha-V/beta-3
  Ki: 154 nM
[1]
  Ki: > 25000 nM

## O=C(O)C[C@H](NC(=O)[C@@H]1CC(=O)N(c2cccc(NC3=NCCCN3)c2)C1)c1ccc2c(c1)OCO2
Integrin alpha-V/beta-3
  Ki: 0.1 nM
[1]
  Ki: 2100 nM

## O=C(O)CC(NC(=O)C1CC(=O)N(c2cccc(NC(=O)NCc3ccccc3)c2)C1)c1cccnc1 (stereo not drawn)
Integrin alpha-V/beta-3
  Ki: 10.4 nM

## O=C(O)CC(NC(=O)C1CC(=O)N(c2cccc(NC(=O)NCc3ccccc3)c2)C1)c1ccccc1 (stereo not drawn)
Integrin alpha-V/beta-3
  Ki: 70.9 nM

## O=C(O)CC(NC(=O)C1CC(=O)N(c2cccc(NC3=NCCCN3)c2)C1)c1ccc2c(c1)OCO2 (stereo not drawn)
Integrin alpha-V/beta-3
  Ki: 0.7 nM

## O=C(O)C[C@@H](NC(=O)[C@H]1CC(=O)N(c2cccc(NC(=O)NCc3ccccc3)c2)C1)c1cccc(F)c1
Integrin alpha-V/beta-3
  Ki: > 1000 nM
[1]
  Ki: > 25000 nM

## O=C(O)CC(NC(=O)C1CC(=O)N(c2cccc(NC(=O)NCc3ccccc3)c2)C1)c1cccc(F)c1 (stereo not drawn)
Integrin alpha-V/beta-3
  Ki: 11.1 nM

## O=C(O)CC(NC(=O)C1CC(=O)N(c2cc(NC3=NCCCN3)ccc2F)C1)c1ccc2c(c1)OCO2 (stereo not drawn)
Integrin alpha-V/beta-3
  Ki: 0.5 nM

## O=C(O)CC(NC(=O)C1CC(=O)N(c2cccc(NC(=O)NCc3ccccc3)c2)C1)c1ccc2c(c1)OCO2 (stereo not drawn)
Integrin alpha-V/beta-3
  Ki: 2.4 nM

## N=C(N)Nc1cccc(N2CC(C(=O)NC(CC(=O)O)c3cccnc3)CC2=O)c1 (stereo not drawn)
Integrin alpha-V/beta-3
  Ki: 16.6 nM

## O=C(O)C[C@H](NC(=O)[C@@H]1CC(=O)N(c2cccc(NC(=O)NCc3ccccc3)c2)C1)c1cccc(F)c1
Integrin alpha-V/beta-3
  Ki: 10 nM
[1]
  Ki: > 25000 nM
